From publication PMC4629469 (Bioorganic & medicinal chemistry letters, 2015)

Experiments:
[1] = test system: M1, M3, and M5 human mAChRs; assay: [3H]NMS binding, comparison over all three mAChR subtypes
In short: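 Membranes from CHO cells stably expressing recombinant human M1, M3 or M5 mAChR. Inhibition of [3H]N-methylscopolamine binding by the test compound gives IC50, which is converted to Ki by the Cheng–Prusoff equation. Ki is the mean ± SEM of three independent experiments, each run in duplicate. Subtype comparisons use these Ki values at each receptor.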

[2] = biological target: T1, M5 recombinant human mAChRs (Homo sapiens, UniProt P08912); assay: [3H]NMS binding to CHO cell membranes expressing M5 mAChR; settings: vs compound 1
T1 sequence (P08912 1-532): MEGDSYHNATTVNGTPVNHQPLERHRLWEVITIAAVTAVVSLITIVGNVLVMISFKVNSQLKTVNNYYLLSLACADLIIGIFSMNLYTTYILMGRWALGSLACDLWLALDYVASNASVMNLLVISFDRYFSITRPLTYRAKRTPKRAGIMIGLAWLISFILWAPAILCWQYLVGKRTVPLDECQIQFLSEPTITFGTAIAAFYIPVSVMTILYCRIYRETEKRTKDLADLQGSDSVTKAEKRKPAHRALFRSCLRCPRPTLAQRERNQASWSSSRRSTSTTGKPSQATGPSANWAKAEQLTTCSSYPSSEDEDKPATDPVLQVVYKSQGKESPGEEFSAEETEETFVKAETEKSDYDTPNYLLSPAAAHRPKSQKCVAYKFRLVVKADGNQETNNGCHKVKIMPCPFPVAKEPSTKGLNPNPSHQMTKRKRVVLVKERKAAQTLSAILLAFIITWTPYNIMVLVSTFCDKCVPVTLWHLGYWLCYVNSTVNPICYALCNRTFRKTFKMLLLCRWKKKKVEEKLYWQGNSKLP

[3] = biological target: T2, M1 recombinant human mAChRs (Homo sapiens, UniProt P11229); assay: [3H]NMS binding to CHO cell membranes expressing M1 mAChR; settings: vs compound 1
T2 sequence (P11229 1-460): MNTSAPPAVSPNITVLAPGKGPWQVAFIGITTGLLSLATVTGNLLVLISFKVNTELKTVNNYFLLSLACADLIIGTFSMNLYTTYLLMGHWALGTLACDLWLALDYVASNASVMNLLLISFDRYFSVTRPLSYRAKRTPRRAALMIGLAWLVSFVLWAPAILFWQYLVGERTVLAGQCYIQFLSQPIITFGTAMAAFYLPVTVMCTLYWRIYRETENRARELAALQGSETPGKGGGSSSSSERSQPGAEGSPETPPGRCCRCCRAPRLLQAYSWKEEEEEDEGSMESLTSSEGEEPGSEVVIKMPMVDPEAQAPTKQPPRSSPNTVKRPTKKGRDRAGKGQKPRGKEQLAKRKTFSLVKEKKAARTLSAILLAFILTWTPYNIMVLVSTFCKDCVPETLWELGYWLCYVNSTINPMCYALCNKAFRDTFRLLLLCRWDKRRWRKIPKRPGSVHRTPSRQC

[4] = biological target: M3 recombinant human mAChRs (Homo sapiens, UniProt P20309); assay: [3H]NMS binding to CHO cell membranes expressing M3 mAChR; settings: vs compound 1
M3 recombinant human mAChRs, sequence (P20309 whole entry): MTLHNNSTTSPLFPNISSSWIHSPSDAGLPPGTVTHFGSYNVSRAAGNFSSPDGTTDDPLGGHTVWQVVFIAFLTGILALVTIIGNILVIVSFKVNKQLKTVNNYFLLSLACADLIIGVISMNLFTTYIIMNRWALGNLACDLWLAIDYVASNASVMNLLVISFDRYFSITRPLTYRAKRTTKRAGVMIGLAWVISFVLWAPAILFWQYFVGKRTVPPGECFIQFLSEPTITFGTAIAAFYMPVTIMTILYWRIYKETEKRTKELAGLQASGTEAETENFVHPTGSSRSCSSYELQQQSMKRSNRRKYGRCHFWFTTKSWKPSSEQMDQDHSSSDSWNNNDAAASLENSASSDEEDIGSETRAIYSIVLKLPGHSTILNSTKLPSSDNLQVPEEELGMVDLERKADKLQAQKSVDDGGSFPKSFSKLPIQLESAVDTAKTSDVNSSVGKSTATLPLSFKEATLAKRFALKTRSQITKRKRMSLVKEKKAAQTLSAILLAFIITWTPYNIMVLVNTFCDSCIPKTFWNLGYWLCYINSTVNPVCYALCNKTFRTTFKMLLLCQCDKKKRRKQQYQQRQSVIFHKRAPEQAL

SMILES | fold increase in affinity of the reverse ester ([1]; 6a vs 4a, all three mAChRs) | decrease of affinity at M5 compared with compound 1 [2] | subtype selectivity ([1]; M5 over M1 and M3) | fold higher affinity at M1 compared with compound 1 [3] | fold higher affinity at M3 compared with compound 1 [4]
COc1ccc(CCC(=O)OCC2(c3ccccc3)CCN(C)CC2)cc1OC [Compound 6a] | 1 to 3 fold |  |  |  | 
COc1ccc(CCOC(=O)C2(c3ccccc3)CCN(C)CC2)cc1OC [Compound 4a] |  | 30% | not subtype selective | 2 fold | 19 fold
